According to ChEMBL document CHEMBL3351939, “Diterpenoids with Immunosuppressive Activities from Cinnamomum cassia” (J Nat Prod, 2014):
Activity calls are given as the source filed them. The calls are words filed in the database; no cut-off is given here.

Columns and labels:
T-cell = assay: Immunosuppressive activity in mouse T cells assessed as inhibition of ConA-induced cell proliferation at 0.05 to 0.8 mM; format: functional, cell-based
How it was run: (§1)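 Murine splenocytes with ConA-induced T-cell proliferation; the read-out is percent inhibition of proliferation. Cyclosporine A serves as the reference. Results are given as mean ± SD, n = 3.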

[1] = Toxicity against mouse lymphocytes assessed as cell viability at 50 uM; format: cell-based, Lymphocyte; settings: read-out: Activity
[2] = Immunosuppressive activity in mouse T cells assessed as inhibition of ConA-induced cell proliferation at 50 uM; format: functional; how it was run: as §1
B = assay: Immunosuppressive activity in mouse B cells assessed as inhibition of LPS-induced cell proliferation at 0.05 to 0.8 mM; format: functional, cell-based
How it was run: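 Murine splenocytes with LPS-induced B-cell proliferation; the read-out is percent inhibition of proliferation.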

[3] = Immunosuppressive activity in mouse T cells assessed as inhibition of ConA-induced cell proliferation at 100 uM; format: functional; how it was run: as §1

Compound	inhibition (T-cell)	viability at 50 µM [1] [%]	inhibition at 50 µM [2] [%]	inhibition (B)	inhibition at 100 µM [3] [%]
CC1=C([C@H](C)CO)C[C@@]2(O)[C@@]3(C)CC(=O)O[C@@H]4[C@@H](C)CC[C@@]3(O)[C@@]4(O)[C@@]12O	Dose-dependent effect	97.8	58.8	Dose-dependent effect	
C/C=C/C[C@@H](C)[C@@H](O)[C@H]1C(=O)N[C@@H](CC)C(=O)N(C)CC(=O)N(C)[C@@H](CC(C)C)C(=O)N[C@@H](C(C)C)C(=O)N(C)[C@@H](CC(C)C)C(=O)N[C@@H](C)C(=O)N[C@H](C)C(=O)N(C)[C@@H](CC(C)C)C(=O)N(C)[C@@H](CC(C)C)C(=O)N(C)[C@@H](C(C)C)C(=O)N1C [CYCLOSPORINE]					101
CC1=C(C(C)C)C[C@@]2(O)[C@@]3(CO[C@@H]4O[C@H](CO)[C@@H](O)[C@H](O)[C@H]4O)CC(=O)O[C@H]([C@]4(O)[C@H](C)CC[C@@]43O)[C@@]12O	inactive			inactive	
CC1=C([C@H](C)CO)C[C@@]2(O)[C@@]3(C)CC(=O)O[C@H]([C@]4(O)[C@H](C)CC[C@@]43O)[C@@]12O	Dose-dependent effect	105	86.1	Dose-dependent effect	94.5
